“And” between values parts separate entries of the source, which are not always exact repeats. Equal entries are not always repeated. Where two headings read alike, the source gives them in different places.
Tests used:
P2RY6 = test: PathHunter β-arrestin; format: cell-based; conditions: antagonist mode, 6 μM
Summary of the method: (§1)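 GPCR-ED fusion and β-arrestin-EA fusion; arrestin recruitment restores β-galactosidase, read by chemiluminescence. Antagonist mode uses EC80 agonist challenge. % inhibition = 100 × (1 − (test − vehicle RLU)/(EC80 control − vehicle RLU)). Hit requires >35% inhibition and mean RLU below EC80 RLU − 3 × EC80 SD.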

GPR119 = test: PathHunter β-arrestin; format: cell-based; conditions: 6 μM
Summary of the method: (§2)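 Vendor-run (DiscoveRx) PathHunter enzyme fragment complementation. β-Arrestin carries the EA fragment and the receptor carries ED; recruitment restores β-gal activity, read by chemiluminescence (RLU). Agonist % activity = vehicle-subtracted RLU relative to max control ligand (gpcrMAX) or to vehicle (orphanMAX). Antagonist % inhibition = 100% × (1 − vehicle-subtracted sample RLU / vehicle-subtracted EC80 agonist control RLU).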

NPY1R = test: PathHunter β-arrestin; format: cell-based; conditions: antagonist mode, 6 μM
Summary of the method: as §2

CXCR7 = test: PathHunter β-arrestin; format: cell-based; conditions: antagonist mode, 6 μM
Summary of the method: (§3)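 Engineered cells express the receptor fused to one β-galactosidase fragment (ED) and β-arrestin fused to the complementing fragment (EA). Receptor activation recruits β-arrestin, which restores enzyme activity, and this is read by chemiluminescence (RLU). Agonist % activity is 100% × (test − vehicle)/(maximal control ligand − vehicle). Antagonist mode is challenged with an EC80 control agonist, and % inhibition is 100% × (1 − (test − vehicle)/(EC80 − vehicle)). Hits require >30% activity or >35% inhibition, plus a 3×SD RLU margin.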

MC4R = test: PathHunter β-arrestin; format: cell-based; conditions: 6 μM
Summary of the method: as §2

GPR109B = test: PathHunter β-arrestin; format: cell-based; conditions: 6 μM
Summary of the method: as §2

TLR2 = test: RT2 qPCR primer assay, JJ012 cells; format: cell-based, human; conditions: 1 μg/ml PRP-1
Summary of the method: (§4)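 RNA was extracted, checked by spectrophotometry and reverse-transcribed. Custom RT2 SYBR-Green primer assays were run on three samples in technical triplicate. Ct was normalised to mean GAPDH/ACTB, ΔΔCt taken versus control, and fold change = 2^−ΔΔCt.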

GPCR receptors = test: PathHunter β-arrestin gpcrMAX panel, antagonist mode; format: cell-based; conditions: summary of Table II
Summary of the method: as §1

CXCR3 = test: PathHunter β-arrestin; format: cell-based; conditions: 6 μM
Summary of the method: as §3

GALR1 = test: PathHunter β-arrestin; format: cell-based; conditions: 6 μM
Summary of the method: as §3

[1] = test system: chondrosarcoma cell growth; conditions: cited from earlier work
PTGIR = test: PathHunter β-arrestin; format: cell-based; conditions: 6 μM
Summary of the method: (§5)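 β-Arrestin recruitment to GPCR read by β-galactosidase fragment complementation and chemiluminescence. Agonist: % = 100 × (test − vehicle)/(max control ligand − vehicle), hit at >30% and RLU > baseline + 3 SD. Antagonist, against EC80 agonist: % inhibition = 100 × (1 − (test − vehicle)/(EC80 − vehicle)), hit at >35% and RLU < EC80 − 3 SD.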

MUC5B = MUC5B ELISA, JJ012 cell lysates; format: cell-based; conditions: PRP-1 at 1 μg/ml; human JJ012 cell lysates
Summary of the method: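 Cells trypsinized at confluency and seeded in 6-well clusters at 1×10^6 cells/ml. Test compound added to experimental wells only, controls untreated. Overnight at 37°C, 5% CO2. Cells washed in ice-cold PBS with protease inhibitor, lysed in buffer with protease inhibitor (1:100), scraped and spun at 15,000 × g, 4°C. Protein measured in supernatant. MUC5B quantified with a commercial human MUC5B ELISA kit.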

AGTRL1 = test: PathHunter β-arrestin; format: cell-based; conditions: agonist mode, 6 μM
Summary of the method: (§6)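 β-Arrestin recruitment assay: the enzyme acceptor is fused to β-arrestin and the ED fragment to the GPCR. Recruitment restores β-galactosidase, read by chemiluminescence. % activity = 100% × (test − vehicle)/(max control ligand − vehicle). % inhibition = 100% × (1 − (test − vehicle)/(EC80 control − vehicle)). An agonist hit needs >30% activity and RLU > baseline + 3×SD. An antagonist hit needs >35% inhibition and RLU < EC80 RLU − 3×SD.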

[2] = test system: JJ012 chondrosarcoma cells; test: immunocytochemistry, PRP-1 localization; format: cell-based, human; conditions: PRP-1 antibody, Zenon Alexa Fluor 488; DAPI nuclear stain
CHRM5 = test: PathHunter β-arrestin; format: cell-based; conditions: 6 μM
Summary of the method: as §3

F2RL1 = test: PathHunter β-arrestin; format: cell-based; conditions: antagonist mode, 6 μM
Summary of the method: as §3

CALCR = test: PathHunter β-arrestin; format: cell-based; conditions: 6 μM
Summary of the method: as §6

P2RY1 = test: PathHunter β-arrestin; format: cell-based; conditions: 6 μM
Summary of the method: as §5

PTHR1 = test: PathHunter β-arrestin; format: cell-based; conditions: 6 μM
Summary of the method: as §5

TLR1 = test: RT2 qPCR primer assay, JJ012 cells; format: cell-based, human
Summary of the method: as §4

CXCR5 = test: PathHunter β-arrestin; format: cell-based; conditions: 6 μM
Summary of the method: as §3

HRH2 = test: PathHunter β-arrestin; format: cell-based; conditions: 6 μM
Summary of the method: as §2

CXCR4 = test: PathHunter β-arrestin; format: cell-based; conditions: 6 μM
Summary of the method: as §3

[3] = test system: G1/S phase cell cycle progression; conditions: chondrosarcoma, cited from earlier work
EBI2 = test: PathHunter β-arrestin; format: cell-based; conditions: antagonist mode, 6 μM
Summary of the method: as §3

SSTR5 = test: PathHunter β-arrestin; format: cell-based; conditions: agonist mode, 6 μM

In the case of Proline rich polypeptide 1 [PRP-1], the “% Inhibition” value (P2RY6) is reported as 3%, the “% Activity” value (GPR119; agonist mode) is reported as 3% and the “% Inhibition” value (GPR119; antagonist mode) is reported as −1%. For the same substance, the “% Inhibition” value (NPY1R) was 4%, the “% Inhibition” value (CXCR7) was −2% and the “% Activity” value (MC4R; agonist mode) was −1%. For the same substance, the “% Inhibition” value (MC4R; antagonist mode) was −6%, the “% Activity” value (GPR109B; agonist mode) was 1% and the “% Inhibition” value (GPR109B; antagonist mode) was −6%. The “fold upregulation (∆∆Ct)” value (TLR2; P<0.0001, 2^−∆∆Ct, normalized to GAPDH, ACTB) was 5.26 fold and > 5 fold, the gene expression (TLR2; heat map, vs nontreated control, technical triplicates) was “high expression” and the “GPCR coupling, antagonist mode” value (GPCR receptors) was “no indication that PRP-1 was G protein coupled”. The “% Activity” value (CXCR3; agonist mode) was 1%, the “% Inhibition” value (CXCR3; antagonist mode) was −1% and the “% Activity” value (GALR1; agonist mode) was 1%. The “% Inhibition” value (GALR1; antagonist mode) was −4%, the “inhibition of chondrosarcoma cell growth” value ([1]; ref [4],[5]) was 80–90% and the “inhibition of chondrosarcoma cell growth” value ([1]; ref [4],[6]) was > 80%. For the same substance, the “% Activity” value (PTGIR; agonist mode) was 1%, the “% Inhibition” value (PTGIR; antagonist mode) was −2% and the “MUC5B presence in cell lysates” value (MUC5B) was 440 ng/mL. The “% Activity” value (AGTRL1) was 1%, the localization [2] was “manifested its presence in the nucleus” and the “% Activity” value (CHRM5; agonist mode) was 5%. The “% Inhibition” value (CHRM5; antagonist mode) was −4%, the “% Inhibition” value (F2RL1) was 3% and the “% Activity” value (CALCR; agonist mode) was 1%. For the same substance, the “% Inhibition” value (CALCR; antagonist mode) was 1%, the “% Activity” value (P2RY1; agonist mode) was −1% and the “% Inhibition” value (P2RY1; antagonist mode) was 1%. For the same substance, the “% Activity” value (PTHR1; agonist mode) was 1%, the “% Inhibition” value (PTHR1; antagonist mode) was −2% and the gene expression (TLR1; 10 μg/ml PRP-1, heat map, average Ct, technical triplicates) was “well expressed”. The “fold change (∆Ct)” value (TLR1; qRT-PCR) was “did not report significant fold change”, the “% Activity” value (CXCR5; agonist mode) was 1% and the “% Inhibition” value (CXCR5; antagonist mode) was −8%. The “% Activity” value (HRH2; agonist mode) was 1%, the “% Inhibition” value (HRH2; antagonist mode) was 1% and the “% Activity” value (CXCR4; agonist mode) was 2%. For the same substance, the “% Inhibition” value (CXCR4; antagonist mode) was 2%, the cell cycle progression ([3]; ref [4],[5]) was “halting G1/S phase cell cycle progression” and the cell cycle progression ([3]; ref [6]) was “halts cell cycle progression in G1/S transition”. The “% Inhibition” value (EBI2) was −1% and the “% Activity” value (SSTR5) was 1%.

— article PMC5743405 (International Journal of Oncology, 2017)
